From publication PMC4969713 (Journal of Alzheimer's Disease, 2016)
Several values for one entry are separate records, joined by “and”; a condition that tells them apart may be missing. Equal values may be shown once. Where a name gives a salt, the structure may show the parent alone. Read-outs that look alike come from different tables or passages of the source.

Key:
CYP2D6 = CYP2D6 (Homo sapiens, UniProt P10635); assay: Metabolism by recombinant CYP2D6; format: in vitro ADME
male Long Evans rats = assay: Geller-Seifter conflict test; format: in vivo; settings: IV, 5 min before test
Procedure, shortened: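 Male Long Evans rats were food-deprived for 24 h, with at least 5 per group. Test compound was given IV via tail vein 5 min before testing. The test ran two 30-min sessions, unpunished and punished (conflict), with lever presses counted. Results were expressed as relative change versus the vehicle group.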

male SHK mice = assay: Apomorphine-induced disruption of pre-pulse inhibition; format: in vivo; settings: IP
Procedure, shortened: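 Male SHK mice received apomorphine as the pro-psychotic agent to disrupt pre-pulse inhibition. Groups: untreated control, apomorphine alone, haloperidol 1 mg/kg as positive control, and test compound at several doses. Groups were compared with the apomorphine-only group by Student test.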

BALB/c mice = assay: Porsolt forced swim test; format: in vivo; settings: AVN-101 0.05 mg/kg IP once daily for 4 days
hKvLQT1-hminK (IKs) = hKvLQT1-hminK (IKs) (Homo sapiens, UniProt P51787); assay: Cardiac channel inhibition, IKs; format: cell-based
Chain of hKvLQT1-hminK (IKs) (P51787 whole entry): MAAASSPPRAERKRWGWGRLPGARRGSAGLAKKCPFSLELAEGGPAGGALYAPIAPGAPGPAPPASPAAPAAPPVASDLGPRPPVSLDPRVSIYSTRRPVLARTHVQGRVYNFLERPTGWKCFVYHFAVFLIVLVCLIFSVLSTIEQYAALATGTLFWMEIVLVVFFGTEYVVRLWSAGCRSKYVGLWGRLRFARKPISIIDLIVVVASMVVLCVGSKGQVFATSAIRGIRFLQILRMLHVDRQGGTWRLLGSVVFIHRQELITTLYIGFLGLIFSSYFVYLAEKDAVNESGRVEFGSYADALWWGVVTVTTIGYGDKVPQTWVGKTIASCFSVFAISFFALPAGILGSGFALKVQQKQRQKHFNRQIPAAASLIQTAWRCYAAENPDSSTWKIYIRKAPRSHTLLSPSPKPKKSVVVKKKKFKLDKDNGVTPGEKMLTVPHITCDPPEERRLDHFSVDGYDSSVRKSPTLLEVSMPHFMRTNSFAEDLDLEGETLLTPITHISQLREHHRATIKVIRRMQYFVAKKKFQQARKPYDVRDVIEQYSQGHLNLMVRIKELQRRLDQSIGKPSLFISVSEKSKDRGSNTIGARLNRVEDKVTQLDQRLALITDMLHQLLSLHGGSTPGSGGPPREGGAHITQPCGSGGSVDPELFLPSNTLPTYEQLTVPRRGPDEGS

[1] = Stability in human blood plasma; format: in vitro ADME; settings: 30-min incubation, room temperature
Sprague Dawley rats = assay: Passive avoidance, scopolamine-induced amnesia, rats; format: in vivo; settings: 0.05 mg/kg IP
[2] = molecular target: calcium channels of N type (Homo sapiens, UniProt Q00975); assay: Target panel binding, calcium channel N type
healthy volunteers = assay: Phase I tolerability, healthy volunteers; format: in vivo, human
Procedure, shortened: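 Healthy volunteers received single oral doses. Venous blood was drawn through an IV catheter before dosing and at several time points after. Urine was collected before dosing and at 4 h and 24 h after. Systolic and diastolic pressure and heart rate were monitored.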

[3] = tested on: outbreed male and female rats; assay: Reproductive toxicology in rats; format: in vivo
Procedure, shortened: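 Outbred male and female rats weighing 220–250 g received test compound in 0.9% physiological solution intragastrically at 1.0 or 25.0 mg/kg. Assessments covered embryotoxicity, offspring development, mating and fertilization capability, and reproductive function.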

Caco-2 permeability = settings: human
5-HT1A receptor = 5-HT1A receptor (Homo sapiens, UniProt P08908); assay: Radioligand binding competition, 5-HT1A
Chain of 5-HT1A receptor (P08908 whole entry): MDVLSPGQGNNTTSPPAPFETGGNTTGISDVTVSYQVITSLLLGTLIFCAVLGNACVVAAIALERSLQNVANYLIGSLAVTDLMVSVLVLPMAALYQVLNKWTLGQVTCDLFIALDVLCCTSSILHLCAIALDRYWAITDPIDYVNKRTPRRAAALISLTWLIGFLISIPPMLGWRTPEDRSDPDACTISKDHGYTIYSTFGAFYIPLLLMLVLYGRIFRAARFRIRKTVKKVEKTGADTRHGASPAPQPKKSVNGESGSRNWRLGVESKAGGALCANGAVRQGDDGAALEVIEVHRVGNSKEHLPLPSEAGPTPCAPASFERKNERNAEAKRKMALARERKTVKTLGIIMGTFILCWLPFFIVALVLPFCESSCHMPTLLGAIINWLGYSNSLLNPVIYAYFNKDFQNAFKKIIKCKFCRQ

femur bone marrow cells = assay: Chromosomal aberrations in femur bone marrow cells; format: in vivo, mice
Procedure, shortened: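 Mice 8–12 weeks old, male and female, were dosed orally with test compound or cyclophosphamide 20 mg/kg. Schedule was single dose with kill at 24 h, or qd for 5 days with kill 6 h after the last dose. Colchicine 4 mg/kg was given orally 2.5 h before decapitation. Femur marrow was put into 0.55% KCl at 37°C for 15 min, then spun. Scoring covered 100 metaphases per animal (500 per group), expressed as % aberrant cells.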

[4] = molecular target: human recombinant H2 receptors (Homo sapiens, UniProt P25021); assay: Amthamine-induced cAMP accumulation in CHO-K1 cells; format: cell-based
Chain of human recombinant H2 receptors (P25021 whole entry): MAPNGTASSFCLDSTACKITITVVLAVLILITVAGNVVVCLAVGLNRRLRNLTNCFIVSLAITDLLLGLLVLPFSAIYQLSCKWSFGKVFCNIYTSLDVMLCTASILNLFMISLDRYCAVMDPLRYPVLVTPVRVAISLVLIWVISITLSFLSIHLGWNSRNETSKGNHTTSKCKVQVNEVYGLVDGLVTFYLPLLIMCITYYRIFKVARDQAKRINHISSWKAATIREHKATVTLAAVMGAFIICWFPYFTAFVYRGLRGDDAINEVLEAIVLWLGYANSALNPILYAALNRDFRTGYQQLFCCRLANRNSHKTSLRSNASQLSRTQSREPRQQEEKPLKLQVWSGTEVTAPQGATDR
Procedure, shortened: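 CHO-K1 cells exogenously expressing recombinant human H2 receptor were stimulated with 50 nM amthamine. Intracellular cAMP accumulation was registered, and blockade of this response by test compound was measured.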

[5] = Stability in murine blood plasma; format: in vitro ADME, mouse; settings: 30-min incubation, room temperature
P-glycoprotein = P-glycoprotein (Homo sapiens, UniProt P08183); assay: Pgp-Glo ATPase assay; format: biochemical
Chain of P-glycoprotein (P08183 whole entry): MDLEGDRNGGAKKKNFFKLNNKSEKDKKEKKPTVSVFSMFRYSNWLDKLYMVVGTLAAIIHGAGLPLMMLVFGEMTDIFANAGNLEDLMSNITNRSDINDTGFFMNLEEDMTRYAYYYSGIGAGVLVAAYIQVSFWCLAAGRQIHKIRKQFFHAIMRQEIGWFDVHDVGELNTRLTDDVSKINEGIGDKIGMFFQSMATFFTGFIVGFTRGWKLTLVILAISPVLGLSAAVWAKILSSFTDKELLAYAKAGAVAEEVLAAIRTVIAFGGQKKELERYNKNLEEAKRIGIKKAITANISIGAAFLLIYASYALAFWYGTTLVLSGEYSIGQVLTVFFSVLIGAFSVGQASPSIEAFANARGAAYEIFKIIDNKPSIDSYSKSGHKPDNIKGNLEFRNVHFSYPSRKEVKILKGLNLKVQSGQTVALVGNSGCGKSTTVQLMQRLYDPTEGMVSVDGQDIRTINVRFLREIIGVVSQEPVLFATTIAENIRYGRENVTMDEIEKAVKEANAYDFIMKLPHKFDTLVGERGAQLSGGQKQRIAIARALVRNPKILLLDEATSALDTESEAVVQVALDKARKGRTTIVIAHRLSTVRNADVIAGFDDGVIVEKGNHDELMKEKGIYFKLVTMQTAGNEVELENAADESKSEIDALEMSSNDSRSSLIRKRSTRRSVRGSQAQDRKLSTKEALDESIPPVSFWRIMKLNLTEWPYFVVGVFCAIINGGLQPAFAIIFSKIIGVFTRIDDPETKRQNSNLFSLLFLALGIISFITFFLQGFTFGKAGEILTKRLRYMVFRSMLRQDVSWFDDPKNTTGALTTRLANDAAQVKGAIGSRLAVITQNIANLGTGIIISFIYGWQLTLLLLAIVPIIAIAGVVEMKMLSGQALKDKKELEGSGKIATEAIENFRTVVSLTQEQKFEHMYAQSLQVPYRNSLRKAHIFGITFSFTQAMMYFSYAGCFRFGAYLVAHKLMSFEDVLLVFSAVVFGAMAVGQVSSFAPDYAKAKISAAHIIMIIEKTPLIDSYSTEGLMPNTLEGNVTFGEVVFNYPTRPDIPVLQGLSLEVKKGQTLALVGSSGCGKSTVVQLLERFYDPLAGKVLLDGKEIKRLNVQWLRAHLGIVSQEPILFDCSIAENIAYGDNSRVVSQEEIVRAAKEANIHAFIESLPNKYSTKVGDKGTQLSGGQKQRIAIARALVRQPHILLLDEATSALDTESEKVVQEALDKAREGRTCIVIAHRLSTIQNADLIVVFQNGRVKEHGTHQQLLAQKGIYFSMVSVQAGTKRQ
Procedure, shortened: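 P-glycoprotein ATPase activity was measured with the Pgp-Glo assay system per the manufacturer's protocol. Orthovanadate-sensitive activity was determined in the presence of test compound.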

CYP2C9 = CYP2C9 (Homo sapiens, UniProt P11712); assay: Metabolism by recombinant CYP2C9; format: in vitro ADME
Chain of CYP2C9 (P11712 whole entry): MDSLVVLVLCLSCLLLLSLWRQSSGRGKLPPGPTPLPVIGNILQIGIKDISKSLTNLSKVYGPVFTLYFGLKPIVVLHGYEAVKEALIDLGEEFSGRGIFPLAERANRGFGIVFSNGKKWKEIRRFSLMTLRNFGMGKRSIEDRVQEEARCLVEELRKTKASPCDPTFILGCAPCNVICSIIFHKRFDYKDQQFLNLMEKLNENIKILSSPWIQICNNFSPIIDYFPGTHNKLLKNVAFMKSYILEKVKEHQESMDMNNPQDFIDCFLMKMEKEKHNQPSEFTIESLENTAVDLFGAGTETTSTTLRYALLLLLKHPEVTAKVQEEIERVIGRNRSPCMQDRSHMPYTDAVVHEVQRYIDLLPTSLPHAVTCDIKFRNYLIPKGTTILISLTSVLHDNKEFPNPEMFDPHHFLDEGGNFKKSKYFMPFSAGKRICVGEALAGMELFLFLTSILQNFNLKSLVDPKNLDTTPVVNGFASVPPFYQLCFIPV

5-HT5A receptor = 5-HT5A receptor (Homo sapiens, UniProt P47898); assay: Radioligand binding competition, 5-HT5A
Chain of 5-HT5A receptor (P47898 whole entry): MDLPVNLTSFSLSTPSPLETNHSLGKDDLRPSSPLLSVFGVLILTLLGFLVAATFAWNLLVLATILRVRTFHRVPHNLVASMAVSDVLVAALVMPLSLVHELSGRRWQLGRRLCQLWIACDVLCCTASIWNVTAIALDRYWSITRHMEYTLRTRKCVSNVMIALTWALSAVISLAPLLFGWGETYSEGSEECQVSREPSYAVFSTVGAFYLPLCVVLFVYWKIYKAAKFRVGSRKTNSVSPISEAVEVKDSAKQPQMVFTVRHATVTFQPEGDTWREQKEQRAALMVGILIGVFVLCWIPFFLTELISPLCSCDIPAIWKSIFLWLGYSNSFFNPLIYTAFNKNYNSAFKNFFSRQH

Adrenergic α2C = Adrenergic α2C (Homo sapiens, UniProt P18825); assay: Radioligand competition, adrenergic α2C; format: binding
Chain of Adrenergic α2C (P18825 whole entry): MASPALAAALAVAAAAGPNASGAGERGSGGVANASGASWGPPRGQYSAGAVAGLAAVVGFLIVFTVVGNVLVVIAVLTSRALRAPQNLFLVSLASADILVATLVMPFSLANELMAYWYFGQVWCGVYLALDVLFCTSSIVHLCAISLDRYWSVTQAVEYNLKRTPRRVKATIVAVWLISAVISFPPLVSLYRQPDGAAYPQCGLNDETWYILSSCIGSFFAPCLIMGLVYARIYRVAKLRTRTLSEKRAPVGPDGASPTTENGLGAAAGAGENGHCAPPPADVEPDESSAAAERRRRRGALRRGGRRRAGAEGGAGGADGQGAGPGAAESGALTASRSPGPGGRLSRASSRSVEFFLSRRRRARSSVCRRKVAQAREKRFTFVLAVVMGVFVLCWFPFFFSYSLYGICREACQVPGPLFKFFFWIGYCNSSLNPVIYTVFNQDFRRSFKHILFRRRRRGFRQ

[6] = molecular target: norpinephrine transporter (Homo sapiens, UniProt P23975); assay: Target panel binding, norpinephrine transporter
[7] = 1 mg/kg PO qd for 5 days, females
[8] = 1 mg/kg PO qd for 5 days, males

Chain of CYP2D6 (P10635 whole entry): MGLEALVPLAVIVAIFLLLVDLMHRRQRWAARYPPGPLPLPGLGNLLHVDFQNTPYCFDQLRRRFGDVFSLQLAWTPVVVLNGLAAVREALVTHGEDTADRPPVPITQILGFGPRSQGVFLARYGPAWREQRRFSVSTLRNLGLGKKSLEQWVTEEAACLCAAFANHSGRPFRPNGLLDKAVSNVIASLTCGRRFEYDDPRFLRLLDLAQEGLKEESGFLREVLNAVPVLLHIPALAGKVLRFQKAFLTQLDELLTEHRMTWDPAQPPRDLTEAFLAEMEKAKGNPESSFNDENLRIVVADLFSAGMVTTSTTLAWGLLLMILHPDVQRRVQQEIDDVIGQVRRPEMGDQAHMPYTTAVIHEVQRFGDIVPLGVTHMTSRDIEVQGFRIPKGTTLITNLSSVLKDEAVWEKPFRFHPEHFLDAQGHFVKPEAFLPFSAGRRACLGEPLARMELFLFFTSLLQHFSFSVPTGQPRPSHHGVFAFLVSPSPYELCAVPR

Cc1ccc2c(c1)c1c(n2CCc2ccccc2)CCN(C)C1 [AVN-101, 2,8-dimethyl-5-penethyl-2,3,4,5-tetra-hydro-1h-pyrido[[4,3-B]]indole hydrochloride]
remaining at 0.5 h, 2 µM (CYP2D6): 0%
activity during unpunished rewards session (male Long Evans rats): no effect observed
activity during punished conflict rewards session (male Long Evans rats; compared to vehicle): significantly increased
optimal dose in restoration of PPI (male SHK mice): 0.1 to 0.5 mg/kg
effect on apomorphine-induced disruption of PPI (male SHK mice; apomorphine 20 mg/kg, Haloperidol 1 mg/kg): effective in reversing
decrease in immobility time (BALB/c mice): comparable to that observed with either Fluoxetine or Desipramine
IC50 (hKvLQT1-hminK (IKs)): 22500 nM
inhibition at 31.6 µM (hKvLQT1-hminK (IKs); read-out: % Inhibition at 31.6μM): 55%
residual amount of original compound [1]: 68%
reversal of pro-amnesic action of Scopolamine (Sprague Dawley rats): significantly reverse
binding [2]: does not bind
sleepiness (healthy volunteers; 20 mg, 8 volunteers per group): 3 volunteers
adverse effects (healthy volunteers; 20 mg, first half of the day): some adverse effects were detected in five volunteers
blood pressure, one person (healthy volunteers; 20 mg, 141/88 before to 157/87 (2 h–4 h) and 155/77 (6 h–7.5 h)): transient increase in systolic pressure
QT interval in ECG (healthy volunteers; 2, 4, 10, 20 mg single PO dose): No QT interval prolongation
biochemical and clinical parameters of blood and urine (healthy volunteers; all dose groups): in a normal range
tolerability (healthy volunteers; orally, doses of up to 20 mg daily): well tolerated
reproductive function, male rats ([3]; 1.0 and 25.0 mg/kg intragastrically daily for 48 days): no reproductive function alteration
effect in female rats dosed prior to pairing ([3]; daily for 15 days prior to pairing): reduction in the body mass increase of the pregnant rats and their posterity
embryotoxic / teratogenic effect ([3]; doses up to 25.0 mg/kg, male or female): neither embryotoxic nor teratogenic effect
Papp (Caco-2 permeability): 19 ± 1.8 ×10⁻⁶ cm/s
Papp B→A (Caco-2 permeability): 21 ± 2.1 ×10⁻⁶ cm/s
Ki (5-HT1A receptor): > 30 nM
Cells with multiple aberrations (femur bone marrow cells; [7]): 0%
Total altered metaphases (%) (femur bone marrow cells; [7]): 0.8 ± 0.4%
cells with aberration, Double fragment (femur bone marrow cells; [7]): 0%
cells with aberration, Single fragment (femur bone marrow cells; [7]): 0.8%
cells with aberration, exchanges (femur bone marrow cells; [7]): 0%
cells with aberration, gaps (femur bone marrow cells; [7]): 0%
Cells with multiple aberrations (femur bone marrow cells; [8]): 0%
Total altered metaphases (%) (femur bone marrow cells; [8]): 1.4 ± 0.5%
cells with aberration, Double fragment (femur bone marrow cells; [8]): 0%
cells with aberration, Single fragment (femur bone marrow cells; [8]): 1.2%
cells with aberration, exchanges (femur bone marrow cells; [8]): 0%
cells with aberration, gaps (femur bone marrow cells; [8]): 0.2%
Cells with multiple aberrations (femur bone marrow cells; 1 mg/kg PO single dose, males): 0%
Total altered metaphases (%) (femur bone marrow cells; 1 mg/kg PO single dose, males): 1.2 ± 0.5%
cells with aberration, Double fragment (femur bone marrow cells; 1 mg/kg PO single dose, males): 0%
cells with aberration, Single fragment (femur bone marrow cells; 1 mg/kg PO single dose, males): 1.2%
cells with aberration, exchanges (femur bone marrow cells; 1 mg/kg PO single dose, males): 0%
cells with aberration, gaps (femur bone marrow cells; 1 mg/kg PO single dose, males): 0%
Cells with multiple aberrations (femur bone marrow cells; 20 mg/kg PO single dose, males): 0%
Total altered metaphases (%) (femur bone marrow cells; 20 mg/kg PO single dose, males): 1.6 ± 0.6%
cells with aberration, Double fragment (femur bone marrow cells; 20 mg/kg PO single dose, males): 0%
cells with aberration, Single fragment (femur bone marrow cells; 20 mg/kg PO single dose, males): 0.6%
cells with aberration, exchanges (femur bone marrow cells; 20 mg/kg PO single dose, males): 0%
cells with aberration, gaps (femur bone marrow cells; 20 mg/kg PO single dose, males): 1.0%
receptor activation [4]: activated neither H1 nor H2 receptors
blockade of agonist-induced cell response ([4]; 50 nM amthamine, cAMP accumulation): effectively blocked
residual amount of original compound [5]: 16%
EC50 (P-glycoprotein): ~50000 nM
effect on Pgp ATP-ase activity (P-glycoprotein; orthovanadate-sensitive ATPase): strong activation
remaining at 0.5 h, 2 µM (CYP2C9): 110%
Ki (5-HT5A receptor): 20.8 nM
Ki (Adrenergic α2C): 0.41 to 3.6 nM
binding [6]: does not bind
Blood plasma concentration (Dogs (beagles); 0.05 mg/kg IV infusion): 140 nM and 140 ± 20 nM
femoral SBP, down (Dogs (beagles); 0.5 mg/kg): 13%
Blood plasma concentration (Dogs (beagles); 0.5 mg/kg IV infusion): 990 nM and 990 ± 40 nM
femoral SBP, down (Dogs (beagles); 0.5 mg/kg, p < 0.05): 17 mm Hg
femoral SBP, down (Dogs (beagles); 2 mg/kg): 16%
Blood plasma concentration (Dogs (beagles); 2 mg/kg IV infusion): 3280 nM and 3280 ± 300 nM
shortening of QT (Dogs (beagles); 2.0 mg/kg, at 30 min): 15%
shortening of QTcV (Dogs (beagles); 2.0 mg/kg, at 30 min): 8%
femoral SBP, down (Dogs (beagles); 2 mg/kg, p < 0.05): 21 mm Hg
HR, up (Dogs (beagles); 10 mg/kg): 164%
aortic DBP, down (Dogs (beagles); 10 mg/kg): 13%
femoral BF, up (Dogs (beagles); 10 mg/kg): 27%
femoral DBP, down (Dogs (beagles); 10 mg/kg): 17%
femoral SBP, down (Dogs (beagles); 10 mg/kg): 11%
left ventricular DBP, down (Dogs (beagles); 10 mg/kg): 40%
reduction in QT (Dogs (beagles); 10.0 mg/kg): 30%
reduction in QTcV (Dogs (beagles); 10.0 mg/kg): 13%
Blood plasma concentration (Dogs (beagles); 10 mg/kg IV infusion): 11100 nM and 11100 ± 2150 nM
HR, up (Dogs (beagles); 10 mg/kg, p < 0.001): 118 bpm
aortic DBP, down (Dogs (beagles); 10 mg/kg, p < 0.05): 9 mmHg
femoral BF, up (Dogs (beagles); 10 mg/kg, p < 0.05): 35 mL/min
femoral DBP, down (Dogs (beagles); 10 mg/kg, p < 0.05): 12 mm Hg
left ventricular DBP, down (Dogs (beagles); 10 mg/kg, p < 0.05): 2 mmHg
femoral SBP, down (Dogs (beagles); 10 mg/kg, p > 0.05): 15 mm Hg
